Experimental data from publication PMC2199097 (The Journal of Experimental Medicine, 1997).

Tested on: CXCR4
Test: Ca2+ mobilization assay in SupT1 cells
Format: cell-based, human
Details: SupT1 cells expressing CXCR4, Fura-2, 500 ng/ml SDF-1α, without ALX40-4C
Outline: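 SupT1 cells were loaded with 2.5 μM Fura-2/AM for 1 h at 37°C in the dark, allowed to efflux 15 min in PBS, then resuspended at 2 × 10⁶ cells/ml in Dulbecco's PBS with calcium and magnesium. Test compound (10–50 μM) was added, and SDF-1α (500 ng/ml) followed ∼90 s later. The Ca²⁺ signal was read on a luminescence spectrometer.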

Substance: SDF-1α: the chemokine stromal-derived factor (SDF)-1α (Peprotech)
- Ca2+ mobilization response to SDF-1α: normally respond to SDF-1α
